Reference: ChEMBL document CHEMBL1124395, “Studies on bioactive compounds. 13. Synthesis and lack of growth-inhibitory properties of cyclohexane-1,2,4-triol 1,2-diesters, which resemble ring C of the phorbol ester molecule” (J Med Chem, 1989)

Experiments:
[1] = Concentration which cause half-maximal Lactate dehydrogenase in […]
Summary of the method: (§1)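 A549 cells (1 × 10^5/well) exposed 24 h to compound in medium with only 1% fetal calf serum; diacylglycerols added 3 times at 6-hourly intervals. Supernatant briefly centrifuged and kept on ice, then LDH activity read spectrophotometrically. Maximal releasable LDH came from control cells lysed with 1% Triton X-100. Half-maximal release was obtained by linear regression of the linear part of curves (≥5 concentrations, four experiments).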

Homo sapiens = species on record: Homo sapiens; assay: Concentration which cause half-maximal growth inhibition of human A549 lung carcinoma cell line; assay type: functional
Summary of the method: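 A549 human lung carcinoma cells ((2-5) × 10^4/well) grown in Ham's F12 with 10% fetal calf serum under 95% air/5% CO2 with compound for 4-5 days, until controls were confluent. Medium and compound were renewed every 2 days; diacylglycerols were added three times daily at 6-h intervals for 3 days. Final DMSO was ≤0.5%. Cells were trypsinised and counted by hemocytometer or Coulter counter. The 50% growth-inhibitory concentration was taken by linear regression (≥5 concentrations, four experiments).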

[2] = Concentration which cause half-maximal Lactate dehydrogenase release in […]; summary of the method: as §1

SMILES | LC50 [1] | IC50 (Homo sapiens) | LC50 [2]
CCCCCCCC(=O)O[C@H]1CC[C@H](O)C[C@@H]1OC(=O)CCCCCCC | 46 µM | 58 µM | 
CCCCCCCCCCCCCC(=O)O[C@@]12[C@H](OC(C)=O)[C@@H](C)[C@@]3(O)[C@@H](C=C(CO)C[C@]4(C)C(=O)C(C)=C[C@@H]34)[C@@H]1C2(C)C |  |  | > 1 µM
CCCCCCCC(=O)O[C@H]1CC[C@H](O)C[C@H]1OC(=O)CCCCCCC |  | 49 µM | 31 µM
CCCCCCCC(=O)OC[C@@H](CO)OC(=O)CCCCCCC | 56 µM | 44 µM | 
CCCCCCCC(=O)O[C@@H]1CC[C@H](O)C[C@H]1OC(=O)CCCCCCC | 36 µM | 43 µM | 
CCCCCCCC/C=C\CCCCCCCC(=O)OCC(CO)OC(C)=O (stereo unspecified) |  | 70 µM | 75 µM
